Source: ChEMBL document CHEMBL2177094, “Structure dependence of long-chain [18F]fluorothia fatty acids as myocardial fatty acid oxidation probes” (J Med Chem, 2012)

Experiments:
Type in all cases: ADME, organism-based
Blood [1] = assay: Drug uptake in overnight fasted Sprague-Dawley rat blood at 0.7 to 1.4 MBq, iv at 30 mins; settings: in vivo, 0.5 h
Outline: (§1)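 Overnight-fasted female Sprague-Dawley rats under isoflurane received the [18F] tracer in 0.5–1.0% BSA/saline by tail vein. POCA group: 30 mg/kg i.p. 2 h before tracer. Tissues were excised at 30 or 120 min, weighed and gamma-counted with decay correction. Uptake = % dose kg/g, i.e. CPM tissue × body wt (kg) × 100 / (tissue wt (g) × CPM dose). n = 5–6.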

Liver [2] = assay: Biodistribution in overnight fasted Sprague-Dawley rat liver organic fraction at 0.7 to 1.4 MBq, iv preincubated with POCA for 2 hrs before compound administration measured at 30 mins post treatment by Folch-type extraction method; settings: in vivo, 0.5 h
Outline: (§2)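 Female Sprague-Dawley rats, fasted overnight, under isoflurane (3.5% induction, 1.5% maintenance). [18F] tracer in 0.5–1.0% BSA/saline was given by tail vein. POCA group: 30 mg/kg i.p. 120 min before tracer. About 0.5 g tissue was homogenized and sonicated in chloroform/methanol (2:1) at 0 °C, then 40% urea and 5% H2SO4 were added and spun 10 min at 1,800 g. Aqueous, organic and pellet fractions were counted as % of total.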

Liver [3] = assay: Biodistribution in overnight fasted Sprague-Dawley rat liver aqueous fraction at 0.7 to 1.4 MBq, iv at 120 mins by Folch-type extraction method; settings: in vivo, 2 h; outline: as §2
Heart [4] = assay: Biodistribution in overnight fasted Sprague-Dawley rat heart pellet fraction at 0.7 to 1.4 MBq, iv at 120 mins by Folch-type extraction method; settings: in vivo, 2 h; outline: as §2
Liver [5] = assay: Biodistribution in overnight fasted Sprague-Dawley rat liver aqueous fraction at 0.7 to 1.4 MBq, iv preincubated with POCA for 2 hrs before compound administration measured at 120 mins post treatment by Folch-type extraction method; settings: in vivo; outline: as §2
Muscle tissue [6] = assay: Biodistribution in overnight fasted Sprague-Dawley rat muscle aqueous fraction at 0.7 to 1.4 MBq, iv at 120 mins by Folch-type extraction method; settings: in vivo, 2 h; outline: as §2
Liver [7] = assay: Biodistribution in overnight fasted Sprague-Dawley rat liver pellet fraction at 0.7 to 1.4 MBq, iv at 120 mins by Folch-type extraction method; settings: in vivo, 2 h; outline: as §2
Muscle tissue [8] = assay: Drug uptake in overnight fasted Sprague-Dawley rat muscle at 0.7 to 1.4 MBq, iv preincubated with POCA for 2 hrs before compound administration measured at 120 mins post treatment; settings: in vivo
Outline: (§3)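 Female rats fasted overnight, under isoflurane (3.5% induction, 1.5% maintenance). 18F-labelled tracer formulated in 0.5–1.0% BSA/saline, injected via tail vein. Tissues harvested at 30 or 120 min, weighed, gamma-counted, decay-corrected. Uptake expressed as % dose kg/g, i.e. tissue CPM × body wt (kg) × 100 / (tissue wt (g) × dose CPM). POCA groups received 30 mg/kg i.p. 2 h before tracer. n = 5–6.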

Heart [9] = assay: Biodistribution in overnight fasted Sprague-Dawley rat heart pellet fraction at 0.7 to 1.4 MBq, iv preincubated with POCA for 2 hrs before compound administration measured at 30 mins post treatment by Folch-type extraction method; settings: in vivo, 0.5 h; outline: as §2
Heart [10] = assay: Biodistribution in overnight fasted Sprague-Dawley rat heart organic fraction at 0.7 to 1.4 MBq, iv at 120 mins by Folch-type extraction method; settings: in vivo, 2 h; outline: as §2
Muscle tissue [11] = assay: Biodistribution in overnight fasted Sprague-Dawley rat muscle pellet fraction at 0.7 to 1.4 MBq, iv at 120 mins by Folch-type extraction method; settings: in vivo, 2 h; outline: as §2
Heart [12] = assay: Biodistribution in overnight fasted Sprague-Dawley rat heart pellet fraction at 0.7 to 1.4 MBq, iv preincubated with POCA for 2 hrs before compound administration measured at 120 mins post treatment by Folch-type extraction method; settings: in vivo; outline: as §2
Muscle tissue [13] = assay: Drug uptake in overnight fasted Sprague-Dawley rat muscle at 0.7 to 1.4 MBq, iv preincubated with POCA for 2 hrs before compound administration measured at 30 mins post treatment; settings: in vivo, 0.5 h; outline: as §3
Heart [14] = assay: Biodistribution in overnight fasted Sprague-Dawley rat heart organic fraction at 0.7 to 1.4 MBq, iv preincubated with POCA for 2 hrs before compound administration measured at 120 mins post treatment by Folch-type extraction method; settings: in vivo; outline: as §2
Liver [15] = assay: Biodistribution in overnight fasted Sprague-Dawley rat liver aqueous fraction at 0.7 to 1.4 MBq, iv preincubated with POCA for 2 hrs before compound administration measured at 30 mins post treatment by Folch-type extraction method; settings: in vivo, 0.5 h; outline: as §2
Muscle tissue [16] = assay: Biodistribution in overnight fasted Sprague-Dawley rat muscle organic fraction at 0.7 to 1.4 MBq, iv preincubated with POCA for 2 hrs before compound administration measured at 120 mins post treatment by Folch-type extraction method; settings: in vivo; outline: as §2
Heart [17] = assay: Biodistribution in overnight fasted Sprague-Dawley rat heart organic fraction at 0.7 to 1.4 MBq, iv preincubated with POCA for 2 hrs before compound administration measured at 30 mins post treatment by Folch-type extraction method; settings: in vivo, 0.5 h; outline: as §2
Muscle tissue [18] = assay: Biodistribution in overnight fasted Sprague-Dawley rat muscle organic fraction at 0.7 to 1.4 MBq, iv at 30 mins by Folch-type extraction method; settings: in vivo, 0.5 h; outline: as §2
Blood [19] = assay: Drug uptake in overnight fasted Sprague-Dawley rat blood at 0.7 to 1.4 MBq, iv at 120 mins; settings: in vivo, 2 h; outline: as §1
Heart [20] = assay: Biodistribution in overnight fasted Sprague-Dawley rat heart aqueous fraction at 0.7 to 1.4 MBq, iv preincubated with POCA for 2 hrs before compound administration measured at 120 mins post treatment by Folch-type extraction method; settings: in vivo; outline: as §2
Liver [21] = assay: Biodistribution in overnight fasted Sprague-Dawley rat liver pellet fraction at 0.7 to 1.4 MBq, iv preincubated with POCA for 2 hrs before compound administration measured at 120 mins post treatment by Folch-type extraction method; settings: in vivo; outline: as §2
Liver [22] = assay: Biodistribution in overnight fasted Sprague-Dawley rat liver pellet fraction at 0.7 to 1.4 MBq, iv preincubated with POCA for 2 hrs before compound administration measured at 30 mins post treatment by Folch-type extraction method; settings: in vivo, 0.5 h; outline: as §2
Kidney = assay: Drug uptake in overnight fasted Sprague-Dawley rat kidney at 0.7 to 1.4 MBq, iv at 30 mins; settings: in vivo, 0.5 h; outline: as §3
Heart [23] = assay: Drug uptake in overnight fasted Sprague-Dawley rat heart at 0.7 to 1.4 MBq, iv at 30 mins; settings: in vivo, 0.5 h; outline: as §3
Brain = assay: Drug uptake in overnight fasted Sprague-Dawley rat brain at 0.7 to 1.4 MBq, iv preincubated with POCA for 2 hrs before compound administration measured at 30 mins post treatment; settings: in vivo, 0.5 h; outline: as §1
Lung = assay: Drug uptake in overnight fasted Sprague-Dawley rat lung at 0.7 to 1.4 MBq, iv preincubated with POCA for 2 hrs before compound administration measured at 30 mins post treatment; settings: in vivo, 0.5 h; outline: as §3
Blood [24] = assay: Drug uptake in overnight fasted Sprague-Dawley rat blood at 0.7 to 1.4 MBq, iv preincubated with POCA for 2 hrs before compound administration measured at 30 mins post treatment; settings: in vivo, 0.5 h; outline: as §1
Blood [25] = assay: Drug uptake in overnight fasted Sprague-Dawley rat blood at 0.7 to 1.4 MBq, iv preincubated with POCA for 2 hrs before compound administration measured at 120 mins post treatment; settings: in vivo; outline: as §1
Muscle tissue [26] = assay: Biodistribution in overnight fasted Sprague-Dawley rat muscle pellet fraction at 0.7 to 1.4 MBq, iv preincubated with POCA for 2 hrs before compound administration measured at 30 mins post treatment by Folch-type extraction method; settings: in vivo, 0.5 h; outline: as §2

Row | Drug uptake (Blood [1]) [%IDKg/g] | Drug uptake (Liver [2]) [%] | Drug uptake (Liver [3]) [%] | Drug uptake (Heart [4]) [%] | Drug uptake (Liver [5]) [%] | Drug uptake (Muscle tissue [6]) [%] | Drug uptake (Liver [7]) [%] | Drug uptake (Muscle tissue [8]) [%IDKg/g] | Drug uptake (Heart [9]) [%] | Drug uptake (Heart [10]) [%] | Drug uptake (Muscle tissue [11]) [%] | Drug uptake (Heart [12]) [%] | Drug uptake (Muscle tissue [13]) [%IDKg/g] | Drug uptake (Heart [14]) [%] | Drug uptake (Liver [15]) [%] | Drug uptake (Muscle tissue [16]) [%] | Drug uptake (Heart [17]) [%] | Drug uptake (Muscle tissue [18]) [%] | Drug uptake (Blood [19]) [%IDKg/g] | Drug uptake (Heart [20]) [%] | also measured | Compound
1 | 0.029 | 54.88 | 10.15 | 67.39 | 7.45 | 18.18 | 54.58 | 0.0599 | 32.16 | 28.56 | 42.06 | 22.48 | 0.0639 | 74.2 | 10.75 | 59.27 | 63.99 | 44.55 | 0.0241 | 3.3 | Drug uptake (Liver [21]): 27.76%; Drug uptake (Liver [22]): 34.35%; Drug uptake (Kidney): 0.2095 %IDKg/g; Drug uptake (Heart [23]): 0.4413 %IDKg/g; Drug uptake (Brain): 0.0879 %IDKg/g; Drug uptake (Lung): 0.1163 %IDKg/g; Drug uptake (Blood [24]): 0.051 %IDKg/g; Drug uptake (Blood [25]): 0.0271 %IDKg/g; Drug uptake (Muscle tissue [26]): 48.85% | O=C(O)CCCCSCCCCCCCCCCCC[18F]
2 | 0.0392 | 51.76 | 8.18 | 71.45 | 10.23 | 11.58 | 36.13 | 0.0197 | 24.67 | 26.14 | 39.51 | 21.68 | 0.0443 | 74.91 | 31.69 | 58.25 | 67.58 | 38.77 | 0.0098 | 3.39 | Drug uptake (Liver [21]): 22.07%; Drug uptake (Liver [22]): 16.53%; Drug uptake (Kidney): 0.1872 %IDKg/g; Drug uptake (Heart [23]): 0.314 %IDKg/g; Drug uptake (Brain): 0.0385 %IDKg/g; Drug uptake (Lung): 0.0998 %IDKg/g; Drug uptake (Blood [24]): 0.051 %IDKg/g; Drug uptake (Blood [25]): 0.0125 %IDKg/g; Drug uptake (Muscle tissue [26]): 27.04% | O=C(O)CCSCCCCCCCCCCCCCC[18F]
3 | 0.07 | 41.68 | 5.32 | 76.93 | 11.52 | 16.17 | 63.27 | 0.0298 | 32.81 | 18.88 | 49.81 | 24.47 | 0.0333 | 67.98 | 20.23 | 48.14 | 51.9 | 33.56 | 0.0105 | 7.53 | Drug uptake (Liver [21]): 38.47%; Drug uptake (Liver [22]): 38.07%; Drug uptake (Kidney): 0.209 %IDKg/g; Drug uptake (Heart [23]): 0.589 %IDKg/g; Drug uptake (Brain): 0.04879 %IDKg/g; Drug uptake (Lung): 0.0676 %IDKg/g; Drug uptake (Blood [24]): 0.0633 %IDKg/g; Drug uptake (Blood [25]): 0.0392 %IDKg/g; Drug uptake (Muscle tissue [26]): 32.63% | O=C(O)CCSCCCCCCCCCCCC[18F]
4 | 0.0441 | 58.8 | 5.68 | 88.78 | 8.1 | 9.91 | 59.56 | 0.0216 | 23.8 | 9.34 | 67.95 | 29.14 | 0.0297 | 66.66 | 16.3 | 53.25 | 62.03 | 21.75 | 0.0185 | 4.19 | Drug uptake (Liver [21]): 23.82%; Drug uptake (Liver [22]): 24.88%; Drug uptake (Kidney): 0.2035 %IDKg/g; Drug uptake (Heart [23]): 0.7028 %IDKg/g; Drug uptake (Brain): 0.0368 %IDKg/g; Drug uptake (Lung): 0.0458 %IDKg/g; Drug uptake (Blood [24]): 0.0606 %IDKg/g; Drug uptake (Blood [25]): 0.0141 %IDKg/g; Drug uptake (Muscle tissue [26]): 32.74% | O=C(O)CCSCCCC/C=C\CCCCCCCC[18F]
